Laboratory results published in ChEMBL document CHEMBL5705902, “Role of G Protein-Coupled Receptor Kinases 2 and 3 in μ-Opioid Receptor Desensitization and Internalization” (Mol Pharmacol, 2015).
Active and inactive are the calls of the source. No cut-off for these calls is given here.

Experiments:
[1] = molecular target: Mu-type opioid receptor (Rattus norvegicus) (UniProt P33535); assay: Inhibition of MOPr desensitization in wistar rat LC neuron cells assessed as reduction in the Met-Enk induced desensitization incubated for 15 mins before; format: functional, cell-based; conditions: dose 3-30 µM
Method in brief: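 Whole-cell patch clamp of GIRK currents in locus coeruleus slices from male Wistar rats (5–8 weeks). Inhibitor was given at least 15 min before and during the agonist, all drugs by superfusion. Percent desensitization was taken over 10 min of opioid agonist application. Met-Enk n = 5, endomorphin-2 n = 6; ANOVA.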
Target sequence in this assay (P33535 whole entry, the tested form may be a part): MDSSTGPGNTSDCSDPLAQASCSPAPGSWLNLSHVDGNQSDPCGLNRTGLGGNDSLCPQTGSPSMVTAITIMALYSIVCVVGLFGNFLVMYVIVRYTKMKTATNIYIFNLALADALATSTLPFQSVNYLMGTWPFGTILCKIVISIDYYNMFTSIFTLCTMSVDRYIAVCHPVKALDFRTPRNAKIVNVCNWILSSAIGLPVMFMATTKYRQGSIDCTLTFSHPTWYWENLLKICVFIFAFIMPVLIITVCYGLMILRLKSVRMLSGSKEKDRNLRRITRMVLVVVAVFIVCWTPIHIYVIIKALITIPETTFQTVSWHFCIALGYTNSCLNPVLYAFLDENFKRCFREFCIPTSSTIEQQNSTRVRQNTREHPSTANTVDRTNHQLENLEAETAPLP

[2] = molecular target: Mu-type opioid receptor (Rattus norvegicus) (UniProt P33535); assay: Inhibition of MOPr desensitization in wistar rat LC neuron cells assessed as reduction in the Met-Enk induced desensitization at 30 uM incubated for 15 mins before in the presence of PD98059; format: functional, cell-based
Target sequence in this assay (P33535 whole entry, the tested form may be a part): as above

[3] = molecular target: Mu-type opioid receptor (Rattus norvegicus) (UniProt P33535); assay: Inhibition of MOPr desensitization in wistar rat LC neuron cells assessed as reduction in the Met-Enk induced desensitization at 30 uM incubated for 15 mins before in the presence of amlexanox; format: functional, cell-based
Target sequence in this assay (P33535 whole entry, the tested form may be a part): as above

[4] = molecular target: Mu-type opioid receptor (Rattus norvegicus) (UniProt P33535); assay: Inhibition of HA-tagged rat MOPr in HEK293 cells assessed as DAMGO induced MOPr phosphorylation at Ser375 level at 3 uM preincubated for 30 mins by western blot analysis; format: functional, cell-based
Method in brief: (§1)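 Serum-starved HEK 293 cells stably expressing HA-rat MOPr were pretreated with inhibitor for 30 min, then DAMGO 10 μM for 5 min. Receptor was enriched on WGA-agarose overnight at 4°C and blotted for pSer375. Densitometry was done in duplicate and normalized to total HA-MOPr; n = 3.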
Target sequence in this assay (P33535 whole entry, the tested form may be a part): as above

[5] = molecular target: Mu-type opioid receptor (Rattus norvegicus) (UniProt P33535); assay: Inhibition of HA-tagged rat MOPr in HEK293 cells assessed as DAMGO induced MOPr phosphorylation at Ser375 level at 30 uM preincubated for 30 mins by western blot analysis; format: functional, cell-based; method in brief: as §1
Target sequence in this assay (P33535 whole entry, the tested form may be a part): as above

[6] = molecular target: Mu-type opioid receptor (Rattus norvegicus) (UniProt P33535); assay: Inhibition of HA-tagged rat MOPr in HEK293 cells assessed as prevention in DAMGO induced MOPr phosphorylation at Thr379 level at 30 uM preincubated for 30 mins by western blot analysis; format: functional, cell-based
Target sequence in this assay (P33535 whole entry, the tested form may be a part): as above

[7] = molecular target: Mu-type opioid receptor (Homo sapiens) (UniProt P35372); assay: Inhibition of HA-tagged MOPr (unknown origin) stably expressed in human U2OS cells assessed as reduction in DAMGO induced large recruitment of arrestin-3 translocation at 30 uM preincubated for 30 mins by DiscoveRx PathHunter assay; format: functional, cell-based
Method in brief: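 PathHunter U2OS cells stably express tagged human MOPr and tagged arrestin-3. Recruitment reconstitutes β-galactosidase, read by luminescence. DAMGO 10 μM was applied for 90 min, with inhibitor (30 μM) added 30 min before; n = 3.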

[8] = molecular target: Mu-type opioid receptor (Rattus norvegicus) (UniProt P33535); assay: Inhibition of HA-tagged rat MOPr stably expressing in HEK293 cells assessed as increase in DAMGO-induced ERK1/2 phosphorylation level at 3 to 30 uM preincubated for 30 mins by westernblot analysis; format: functional, cell-based; conditions: dose 3-30 µM
Method in brief: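 HEK 293 cells stably expressing HA-tagged rat MOPr were grown to 90% confluence and serum-starved 24 h. Inhibitor was added for 30 min, then DAMGO 10 μM for 5 min. pERK1/2 was measured by Western blot with ECL detection. Densitometry was done in duplicate, normalized to total ERK1/2 and expressed as % of maximal DAMGO response; n = 4.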

[9] = molecular target: Ribosomal protein S6 kinase beta-1 (Homo sapiens) (UniProt P23443); assay: Inhibition of human S6K1 assessed as remaining activity at 1 uM in presence of 32ATP relative to control
Method in brief: (§2)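 Express panel of 52 purified human kinases run in vitro. Kinase activity was measured directly by a radioactive filter-binding assay with ³²ATP, at ATP levels at or below each kinase's calculated Km for ATP. The compound was tested at 1 μM. Each assay was run in duplicate, and activity is given as the mean percentage (with S.D.) of activity without inhibitor.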

[10] = molecular target: Serine/threonine-protein kinase D1 (Homo sapiens) (UniProt Q15139); assay: Inhibition of human PKD1 assessed as remaining activity at 1 uM in presence of 32ATP relative to control; method in brief: as §2
Homo sapiens [11] = species on record: Homo sapiens; assay: Inhibition of human VEGFR assessed as remaining activity at 1 uM in presence of 32ATP relative to control; method in brief: as §2
Homo sapiens [12] = species on record: Homo sapiens; assay: Inhibition of human AMPK assessed as remaining activity at 1 uM in presence of 32ATP relative to control
Method in brief: (§3)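 Express screen of 52 purified human kinases run as a radioactive filter-binding assay with 32ATP, at 1 μM inhibitor. ATP was at or below each kinase's calculated Km. Activity is given as percent of the activity without inhibitor. Run in duplicate; mean with S.D.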

[13] = molecular target: Ephrin type-A receptor 2 (Homo sapiens) (UniProt P29317); assay: Inhibition of human EPHA2 assessed as remaining activity at 1 uM in presence of 32ATP relative to control; method in brief: as §2
[14] = molecular target: Myosin light chain kinase, smooth muscle (Homo sapiens) (UniProt Q15746); assay: Inhibition of human SmMLCK assessed as remaining activity at 1 uM in presence of 32ATP relative to control; method in brief: as §2
[15] = molecular target: Interleukin-1 receptor-associated kinase 4 (Homo sapiens) (UniProt Q9NWZ3); assay: Inhibition of human IRAK4 assessed as remaining activity at 1 uM in presence of 32ATP relative to control; method in brief: as §2
[16] = molecular target: Mitogen-activated protein kinase 14 (Homo sapiens) (UniProt Q16539); assay: Inhibition of human p38a MAPK assessed as remaining activity at 1 uM in presence of 32ATP relative to control; method in brief: as §2
[17] = molecular target: Eukaryotic elongation factor 2 kinase (Homo sapiens) (UniProt O00418); assay: Inhibition of human EF2K assessed as remaining activity at 1 uM in presence of 32ATP relative to control; method in brief: as §3
[18] = molecular target: High affinity nerve growth factor receptor (Homo sapiens) (UniProt P04629); assay: Inhibition of human TrkA assessed as remaining activity at 1 uM in presence of 32ATP relative to control; method in brief: as §2
[19] = molecular target: Mitogen-activated protein kinase kinase kinase 7 (Homo sapiens) (UniProt O43318); assay: Inhibition of human TAK1 assessed as remaining activity at 1 uM in presence of 32ATP relative to control; method in brief: as §2
Homo sapiens [20] = species on record: Homo sapiens; assay: Inhibition of CAMKK (unknown origin) at 1 uM in presence of 32ATP relative to control; method in brief: as §3
[21] = molecular target: Serine/threonine-protein kinase Sgk1 (Homo sapiens) (UniProt O00141); assay: Inhibition of human SGK1 at 1 uM in presence of 32ATP relative to control; method in brief: as §2
[22] = molecular target: G protein-coupled receptor kinase 3 (Homo sapiens, UniProt P35626); assay: Inhibition of human GRK3 in the presence of ATP
[23] = molecular target: Beta-adrenergic receptor kinase 1 (Homo sapiens) (UniProt P25098); assay: Inhibition of human GRK2 at 1 uM relative to control
[24] = molecular target: Mu-type opioid receptor (Rattus norvegicus) (UniProt P33535); assay: Inhibition of MOPr desensitization (unknown origin) assessed as reduction in the DAMGO induced desensitization at 3 to 30 uM incubated for 15 mins; conditions: dose 3-30 µM
[25] = molecular target: Mu-type opioid receptor (Mus musculus) (UniProt P42866); assay: Inhibition of MOPr desensitization in C57BL/6J mouse LC neuron cells assessed as reduction in the Met-Enk induced desensitization at 3 uM incubated for 15 mins before

Sequence of Beta-adrenergic receptor kinase 1 (Homo sapiens) (P25098 whole entry): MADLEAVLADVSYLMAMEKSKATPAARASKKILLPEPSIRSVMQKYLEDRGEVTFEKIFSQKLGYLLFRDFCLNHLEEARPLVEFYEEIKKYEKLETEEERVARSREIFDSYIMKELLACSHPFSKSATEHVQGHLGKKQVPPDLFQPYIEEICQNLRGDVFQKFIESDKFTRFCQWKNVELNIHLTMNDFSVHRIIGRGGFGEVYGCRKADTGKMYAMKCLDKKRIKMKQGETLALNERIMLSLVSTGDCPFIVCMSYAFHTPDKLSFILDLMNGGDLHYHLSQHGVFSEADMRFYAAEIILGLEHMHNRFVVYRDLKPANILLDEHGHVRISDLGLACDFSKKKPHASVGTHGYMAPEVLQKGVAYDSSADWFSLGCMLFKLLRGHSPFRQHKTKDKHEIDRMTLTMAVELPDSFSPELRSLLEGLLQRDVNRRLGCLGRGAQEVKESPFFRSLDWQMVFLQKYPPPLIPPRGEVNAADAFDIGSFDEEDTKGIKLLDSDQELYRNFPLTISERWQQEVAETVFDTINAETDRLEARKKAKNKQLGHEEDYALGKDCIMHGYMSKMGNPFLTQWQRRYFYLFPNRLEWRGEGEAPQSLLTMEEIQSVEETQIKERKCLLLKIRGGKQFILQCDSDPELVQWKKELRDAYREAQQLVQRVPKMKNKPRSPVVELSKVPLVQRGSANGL
Sequence of Mitogen-activated protein kinase 14 (Homo sapiens) (Q16539 whole entry): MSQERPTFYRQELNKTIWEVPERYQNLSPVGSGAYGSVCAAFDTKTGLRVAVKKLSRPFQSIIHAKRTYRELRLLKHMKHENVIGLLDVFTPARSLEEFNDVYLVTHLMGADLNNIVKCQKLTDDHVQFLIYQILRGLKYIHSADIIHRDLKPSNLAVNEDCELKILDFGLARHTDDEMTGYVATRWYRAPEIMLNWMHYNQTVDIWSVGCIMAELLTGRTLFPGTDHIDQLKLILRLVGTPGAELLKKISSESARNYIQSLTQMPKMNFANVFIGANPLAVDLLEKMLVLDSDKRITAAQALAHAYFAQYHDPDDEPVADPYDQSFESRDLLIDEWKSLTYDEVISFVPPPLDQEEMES
Sequence of Eukaryotic elongation factor 2 kinase (Homo sapiens) (O00418 whole entry): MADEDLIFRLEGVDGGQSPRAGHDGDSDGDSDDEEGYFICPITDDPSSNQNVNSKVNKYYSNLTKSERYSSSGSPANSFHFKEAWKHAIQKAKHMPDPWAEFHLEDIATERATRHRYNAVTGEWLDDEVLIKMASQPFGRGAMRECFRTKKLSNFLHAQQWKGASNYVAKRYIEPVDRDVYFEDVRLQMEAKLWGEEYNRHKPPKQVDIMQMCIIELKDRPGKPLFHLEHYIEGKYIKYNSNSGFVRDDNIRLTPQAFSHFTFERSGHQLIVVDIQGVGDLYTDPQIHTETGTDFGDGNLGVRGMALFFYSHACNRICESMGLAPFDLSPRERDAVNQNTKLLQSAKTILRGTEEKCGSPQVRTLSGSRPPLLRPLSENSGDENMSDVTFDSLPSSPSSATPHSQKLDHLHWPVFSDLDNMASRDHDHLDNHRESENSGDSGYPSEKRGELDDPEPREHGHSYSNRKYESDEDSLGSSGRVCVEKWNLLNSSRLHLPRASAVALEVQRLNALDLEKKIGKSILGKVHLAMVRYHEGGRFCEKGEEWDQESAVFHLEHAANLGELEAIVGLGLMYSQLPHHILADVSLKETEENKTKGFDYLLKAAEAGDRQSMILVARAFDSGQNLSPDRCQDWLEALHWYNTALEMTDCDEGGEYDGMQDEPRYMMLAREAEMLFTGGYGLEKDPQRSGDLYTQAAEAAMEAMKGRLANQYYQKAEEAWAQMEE
Sequence of Mitogen-activated protein kinase kinase kinase 7 (Homo sapiens) (O43318 whole entry): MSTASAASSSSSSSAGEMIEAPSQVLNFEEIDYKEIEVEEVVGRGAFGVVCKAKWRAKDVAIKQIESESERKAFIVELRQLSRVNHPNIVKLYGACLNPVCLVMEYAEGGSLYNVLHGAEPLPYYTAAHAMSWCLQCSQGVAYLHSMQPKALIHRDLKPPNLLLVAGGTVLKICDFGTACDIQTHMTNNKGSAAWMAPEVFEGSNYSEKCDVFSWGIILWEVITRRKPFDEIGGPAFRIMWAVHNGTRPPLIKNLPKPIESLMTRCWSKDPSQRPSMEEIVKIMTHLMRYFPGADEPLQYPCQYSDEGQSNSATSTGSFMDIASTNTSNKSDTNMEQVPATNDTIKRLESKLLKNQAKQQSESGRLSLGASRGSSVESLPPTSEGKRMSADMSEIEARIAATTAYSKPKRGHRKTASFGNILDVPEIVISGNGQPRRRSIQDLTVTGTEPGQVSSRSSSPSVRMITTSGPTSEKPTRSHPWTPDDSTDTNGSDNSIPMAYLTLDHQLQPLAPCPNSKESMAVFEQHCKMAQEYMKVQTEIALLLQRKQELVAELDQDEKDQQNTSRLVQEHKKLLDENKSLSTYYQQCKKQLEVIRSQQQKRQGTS
Sequence of G protein-coupled receptor kinase 3 (P35626 whole entry): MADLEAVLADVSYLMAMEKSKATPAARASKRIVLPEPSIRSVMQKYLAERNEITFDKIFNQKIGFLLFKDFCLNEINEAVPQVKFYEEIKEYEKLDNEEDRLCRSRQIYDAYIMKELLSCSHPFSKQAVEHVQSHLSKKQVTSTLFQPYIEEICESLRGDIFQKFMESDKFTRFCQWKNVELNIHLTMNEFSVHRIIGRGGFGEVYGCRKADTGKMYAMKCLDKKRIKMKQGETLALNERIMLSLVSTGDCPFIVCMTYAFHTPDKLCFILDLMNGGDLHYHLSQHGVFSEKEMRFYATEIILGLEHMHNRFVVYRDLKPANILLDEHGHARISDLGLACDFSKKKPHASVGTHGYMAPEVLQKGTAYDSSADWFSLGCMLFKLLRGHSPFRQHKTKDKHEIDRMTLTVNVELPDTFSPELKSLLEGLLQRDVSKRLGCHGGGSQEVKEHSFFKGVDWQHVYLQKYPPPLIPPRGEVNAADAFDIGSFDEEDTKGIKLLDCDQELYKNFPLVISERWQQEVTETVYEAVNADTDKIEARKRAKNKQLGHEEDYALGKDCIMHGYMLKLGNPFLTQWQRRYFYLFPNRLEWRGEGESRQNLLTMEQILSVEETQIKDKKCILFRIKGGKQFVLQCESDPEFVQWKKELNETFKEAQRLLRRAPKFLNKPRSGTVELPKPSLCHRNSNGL
Sequence of Mu-type opioid receptor (Homo sapiens) (P35372 whole entry): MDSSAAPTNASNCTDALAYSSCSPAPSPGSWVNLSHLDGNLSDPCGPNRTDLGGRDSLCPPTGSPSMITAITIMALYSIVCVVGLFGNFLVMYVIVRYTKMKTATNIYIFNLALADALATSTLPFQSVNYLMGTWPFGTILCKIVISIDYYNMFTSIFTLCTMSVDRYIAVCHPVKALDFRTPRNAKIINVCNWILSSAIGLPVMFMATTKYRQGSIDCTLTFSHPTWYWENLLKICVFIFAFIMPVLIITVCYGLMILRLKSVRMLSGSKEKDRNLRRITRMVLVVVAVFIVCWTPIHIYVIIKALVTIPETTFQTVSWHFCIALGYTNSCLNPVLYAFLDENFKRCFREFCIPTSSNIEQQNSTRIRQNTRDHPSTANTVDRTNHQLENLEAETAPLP
Sequence of Serine/threonine-protein kinase D1 (Homo sapiens) (Q15139 whole entry): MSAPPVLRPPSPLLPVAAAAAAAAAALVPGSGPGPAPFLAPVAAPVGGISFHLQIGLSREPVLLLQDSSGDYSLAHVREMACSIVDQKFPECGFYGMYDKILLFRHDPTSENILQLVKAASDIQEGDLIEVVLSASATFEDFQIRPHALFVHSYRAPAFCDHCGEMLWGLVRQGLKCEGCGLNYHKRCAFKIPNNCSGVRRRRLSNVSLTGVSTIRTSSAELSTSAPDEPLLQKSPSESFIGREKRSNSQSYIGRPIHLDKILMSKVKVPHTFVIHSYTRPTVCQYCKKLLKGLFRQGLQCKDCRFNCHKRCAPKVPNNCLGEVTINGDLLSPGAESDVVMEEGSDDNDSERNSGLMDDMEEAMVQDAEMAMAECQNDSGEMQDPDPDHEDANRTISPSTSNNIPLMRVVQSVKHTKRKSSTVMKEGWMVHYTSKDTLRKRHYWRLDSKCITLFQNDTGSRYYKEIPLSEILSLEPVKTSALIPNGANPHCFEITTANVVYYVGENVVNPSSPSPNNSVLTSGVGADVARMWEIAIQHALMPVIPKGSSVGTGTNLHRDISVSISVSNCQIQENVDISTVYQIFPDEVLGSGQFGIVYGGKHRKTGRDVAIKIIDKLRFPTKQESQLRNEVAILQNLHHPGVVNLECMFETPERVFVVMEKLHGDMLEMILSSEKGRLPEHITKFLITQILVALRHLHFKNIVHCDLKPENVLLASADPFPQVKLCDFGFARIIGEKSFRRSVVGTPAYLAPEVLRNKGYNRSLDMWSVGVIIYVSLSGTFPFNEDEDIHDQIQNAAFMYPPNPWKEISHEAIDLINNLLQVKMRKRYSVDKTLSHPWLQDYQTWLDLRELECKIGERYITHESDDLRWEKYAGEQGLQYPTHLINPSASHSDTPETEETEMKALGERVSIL

With `Cn1c(CNc2cccc(C(=O)NCc3ccccc3C(F)(F)F)c2)nnc1-c1ccncc1` as the compound, how does the inhibition [1] read?
The inhibition was “Dose-Dependent Effect”.

What about the inhibition [2] of the same compound?
Its inhibition is “inactive”.

And the inhibition [3]?
The inhibition was “inactive”.

And the inhibition [4]?
Its inhibition is “Active”.

What about the inhibition [5] of the same compound?
The inhibition was “Active”.

What about the inhibition [6] of the same compound?
The inhibition was “Active”.

And the inhibition [7]?
The inhibition was “Active”.

What about the inhibition [8] of the same compound?
Its inhibition is “inactive”.

And the Activity [9]?
The Activity was 47%.

And the Activity [10]?
Its Activity is 65%.

What about the Activity (Homo sapiens [11]) of the same compound?
Its Activity is 79%.

And the Activity (Homo sapiens [12])?
Its Activity is 82%.

And the Activity [13]?
The Activity was 85%.

And the Activity [14]?
Its Activity is 89%.

What about the Activity [15] of the same compound?
Its Activity is 96%.

What about the Activity [16] of the same compound?
Its Activity is 101%.

What about the Activity [17] of the same compound?
The Activity was 103%.

What about the Activity [18] of the same compound?
Its Activity is 106%.

What about the Activity [19] of the same compound?
The Activity was 113%.

What about the inhibition (Homo sapiens [20]) of the same compound?
Its inhibition is under 20%.

What about the inhibition [21] of the same compound?
Its inhibition is 69%.

What about the IC50 [22] of the same compound?
The IC50 was 290 nM.

And the inhibition [23]?
The inhibition was over 90%.

What about the inhibition [24] of the same compound?
Its inhibition is “Active”.

And the inhibition [25]?
Its inhibition is “Active”.
